Experimental data as given in ChEMBL document CHEMBL3875206, “Design, synthesis and biological evaluation of 4'-aminochalcone-rivastigmine hybrids as multifunctional agents for the treatment of Alzheimer's disease” (Bioorg Med Chem, 2017).
Calls of active or inactive are those of the source. The calls are words filed in the database; no cut-off is given here.

How the values were obtained:
Acetylcholinesterase = Acetylcholinesterase (Electrophorus electricus, UniProt O42275); experiment: Inhibition of electric eel AChE using acetylthiocholine iodide as substrate incubated for 15 mins by Ellman's method
Outline: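 Ellman spectrophotometric assay: electric eel AChE 0.05 U/mL final, acetylthiocholine iodide 1 mmol/L, phosphate buffer pH 8.0, range of compound concentrations.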

[1] = Inhibition of rat serum BuChE at 50 uM using butyrylthiocholine iodide as substrate incubated for 15 mins by Ellman's method relative to control; conditions: 0.25 h
Outline: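 Ellman method with 25% rat serum as BuChE source, butyrylthiocholine iodide 1 mmol/L, phosphate buffer pH 7.4, absorbance at 405 nm. Compounds tested at 50 µM. […] Triplicate wells.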

[2] = Antioxidant activity assessed as trolox equivalents of AAPH radical scavenging activity at 5 uM preincubated for 15 mins followed by AAPH addition measured every 60 sec for 90 mins by ORAC-FL assay; format: functional
Outline: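 Peroxyl radicals generated by AAPH (12 mM final) at 37 °C in phosphate buffer pH 7.4 with fluorescein (150 nM final). Sample and fluorescein were preincubated 15 min before AAPH addition. Fluorescence (ex 485/em 535 nm) was read every 60 s for 90 min.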

[3] = molecular target: Acetylcholinesterase (Electrophorus electricus) (UniProt O42275); experiment: Mixed-type inhibition of electric eel AChE at 2.5 to 10 uM using varying levels of acetylthiocholine iodide as substrate preincubated for 15 mins followed by substrate addition by Lineweaver-Burk plot analysis
Outline: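 Kinetics with EeAChE in 0.1 M phosphate pH 8.0 with DTNB. Three inhibitor concentrations preincubated with enzyme 15 min at 37 °C, then acetylthiocholine added at 0.1–0.4 mM. Read at 412 nm. Weighted least-squares Lineweaver–Burk plots; slopes replotted against inhibitor concentration. No-inhibitor controls run in parallel.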

[4] = Metal chelating activity assessed as compound-Cu2+ complex formation by measuring shift in maximum absorption wavelength at 37.5 uM after 30 mins by UV-vis spectrophotometric method; format: physicochemical; conditions: 0.5 h
Outline: (§1)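 Difference UV-vis spectra (200-600 nm) of compound and metal salt (CuCl2 or AlCl3), each 37.5 µM final, after 30 min at room temperature. Spectra of metal alone and compound alone were subtracted from the mixture spectrum.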

[5] = Metal chelating activity assessed as compound-Al3+ complex formation by measuring shift in maximum absorption wavelength at 37.5 uM after 30 mins by UV-vis spectrophotometric method; format: physicochemical; conditions: 0.5 h; outline: as §1
[6] = Metal chelating activity assessed as mole fraction of compound required to show 1:1 stoichiometry for Cu2+-compound complex at 37.5 uM after 30 mins by UV-vis spectrophotometric method; format: physicochemical; conditions: 0.5 h
Outline: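 Molar ratio method: a methanol solution of compound (37.5 µM final) was titrated with CuCl2 (3.75-150 µM final). Absorbance at 474 nm was taken after subtracting CuCl2 and compound spectra and plotted against the compound mole fraction. The intersection of the linear segments gave the stoichiometry.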

[7] = molecular target: Amyloid-beta precursor protein (Homo sapiens) (UniProt P05067); experiment: Inhibition of self-induced aggregation of amyloid beta (1-42) (unknown origin) at 25 uM after 24 hrs by thioflavin T fluorescence-based fluorimetric method relative to control
Outline: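 Aβ1-42 was pretreated in HFIP, dried and stocked in DMSO. Aβ1-42 (25 µM final) was incubated with compound (25 µM final) in 50 mM phosphate buffer pH 7.4 at 37 °C for 24 h. 5 µM ThT in 50 mM glycine-NaOH pH 8.5 was then added. Fluorescence was read at ex 446/em 490 nm. Inhibition = (1−IFi/IFc)×100 after background subtraction, in triplicate.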

[8] = Inhibition of Cu2+-mediated aggregation of amyloid beta (1-42) (unknown origin) at 25 uM after 24 hrs by thioflavin T fluorescence-based fluorimetric method relative to control; format: functional
Outline: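 HFIP-pretreated Aβ1-42 (25 µM) was incubated with Cu2+ (25 µM), with or without compound (25 µM final), in 20 mM HEPES/150 mM NaCl pH 6.6 at 37 °C for 24 h. 5 µM ThT in 50 mM glycine-NaOH pH 8.5 was then added. Fluorescence was read at ex 446/em 490 nm. Percent inhibition was taken versus no-inhibitor control after background subtraction, in triplicate.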

[9] = molecular target: T1, Amine oxidase [flavin-containing] B (Homo sapiens, UniProt P27338); experiment: Inhibition of recombinant human MAO-B expressed in baculovirus infected High 5 insect cells using kynuramine as substrate incubated for 30 mins by spectrofluorometric method; format: cell-based
T1 sequence (P27338 whole entry): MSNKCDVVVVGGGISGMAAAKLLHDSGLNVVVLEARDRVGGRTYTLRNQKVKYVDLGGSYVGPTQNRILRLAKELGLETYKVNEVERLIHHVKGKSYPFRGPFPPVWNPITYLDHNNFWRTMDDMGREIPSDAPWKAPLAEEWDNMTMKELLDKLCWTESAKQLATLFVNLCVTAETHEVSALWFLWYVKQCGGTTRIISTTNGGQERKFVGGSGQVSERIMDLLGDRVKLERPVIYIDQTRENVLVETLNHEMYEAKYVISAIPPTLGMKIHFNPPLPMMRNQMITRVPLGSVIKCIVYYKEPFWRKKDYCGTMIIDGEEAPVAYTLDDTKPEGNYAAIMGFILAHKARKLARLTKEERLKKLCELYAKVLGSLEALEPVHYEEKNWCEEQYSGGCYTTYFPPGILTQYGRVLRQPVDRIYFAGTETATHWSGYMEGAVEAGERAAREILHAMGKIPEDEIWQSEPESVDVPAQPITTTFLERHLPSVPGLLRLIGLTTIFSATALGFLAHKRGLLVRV

[10] = molecular target: T2, Amine oxidase [flavin-containing] A (Homo sapiens, UniProt P21397); experiment: Inhibition of recombinant human MAO-A expressed in baculovirus infected High 5 insect cells at 10 uM using kynuramine as substrate incubated for 30 mins by spectrofluorometric method relative to control; conditions: 0.5 h
T2 sequence (P21397 whole entry): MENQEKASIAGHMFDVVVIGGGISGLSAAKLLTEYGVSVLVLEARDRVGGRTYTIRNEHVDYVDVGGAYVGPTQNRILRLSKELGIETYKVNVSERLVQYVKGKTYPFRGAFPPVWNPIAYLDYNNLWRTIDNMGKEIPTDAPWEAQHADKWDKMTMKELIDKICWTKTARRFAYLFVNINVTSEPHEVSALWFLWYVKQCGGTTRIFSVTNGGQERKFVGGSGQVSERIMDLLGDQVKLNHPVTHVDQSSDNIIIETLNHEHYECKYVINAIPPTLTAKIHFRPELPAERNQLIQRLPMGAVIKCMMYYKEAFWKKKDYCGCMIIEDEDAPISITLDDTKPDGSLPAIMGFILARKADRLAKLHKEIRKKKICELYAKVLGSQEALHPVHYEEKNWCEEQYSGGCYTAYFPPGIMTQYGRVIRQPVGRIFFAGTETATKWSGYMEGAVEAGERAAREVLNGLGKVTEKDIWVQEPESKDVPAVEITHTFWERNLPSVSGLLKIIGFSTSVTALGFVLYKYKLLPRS
Outline: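 Recombinant human MAO-A or MAO-B (7.5 µg/mL) with kynuramine substrate in 100 mM potassium phosphate pH 7.4 (KCl-isotonic), <4% DMSO, 30 min at 37 °C. Stopped with 2 N NaOH. 4-Hydroxyquinoline was measured fluorometrically (ex 310/em 400 nm) against a calibration curve. Single-point inhibition at 10 µM. IC50 from six-concentration sigmoidal curves, triplicate. SI = IC50(MAO-A)/IC50(MAO-B).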

[11] = molecular target: T1, Amine oxidase [flavin-containing] B; experiment: Potency index, ratio of iproniazid IC50 to compound IC50 for recombinant human MAO-B expressed in baculovirus infected High 5 insect cells
[12] = molecular target: T1, Amine oxidase [flavin-containing] B; experiment: Potency index, ratio of rasagiline IC50 to compound IC50 for recombinant human MAO-B expressed in baculovirus infected High 5 insect cells
[13] = Permeability of compound at 100 ug/ml after 18 hrs by PAMPA; format: ADME; conditions: read-out: permeability

Chain of Acetylcholinesterase (O42275 whole entry): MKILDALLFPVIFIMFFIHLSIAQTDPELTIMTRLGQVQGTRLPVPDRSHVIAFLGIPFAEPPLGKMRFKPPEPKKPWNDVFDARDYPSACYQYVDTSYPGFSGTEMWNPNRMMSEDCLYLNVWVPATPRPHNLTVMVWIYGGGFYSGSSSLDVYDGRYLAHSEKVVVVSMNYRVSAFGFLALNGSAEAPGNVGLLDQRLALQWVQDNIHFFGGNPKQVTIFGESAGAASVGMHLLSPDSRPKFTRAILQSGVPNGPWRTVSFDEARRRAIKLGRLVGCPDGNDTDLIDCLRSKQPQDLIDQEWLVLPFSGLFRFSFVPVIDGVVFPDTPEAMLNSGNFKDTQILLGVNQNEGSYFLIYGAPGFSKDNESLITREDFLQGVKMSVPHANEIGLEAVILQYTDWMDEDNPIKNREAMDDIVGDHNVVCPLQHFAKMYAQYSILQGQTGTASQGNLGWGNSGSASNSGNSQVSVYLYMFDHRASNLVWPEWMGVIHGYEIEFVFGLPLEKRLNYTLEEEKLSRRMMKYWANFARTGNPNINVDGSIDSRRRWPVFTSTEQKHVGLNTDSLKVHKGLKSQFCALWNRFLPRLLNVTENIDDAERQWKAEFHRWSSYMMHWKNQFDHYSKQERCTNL
Chain of Amyloid-beta precursor protein (Homo sapiens) (P05067 whole entry): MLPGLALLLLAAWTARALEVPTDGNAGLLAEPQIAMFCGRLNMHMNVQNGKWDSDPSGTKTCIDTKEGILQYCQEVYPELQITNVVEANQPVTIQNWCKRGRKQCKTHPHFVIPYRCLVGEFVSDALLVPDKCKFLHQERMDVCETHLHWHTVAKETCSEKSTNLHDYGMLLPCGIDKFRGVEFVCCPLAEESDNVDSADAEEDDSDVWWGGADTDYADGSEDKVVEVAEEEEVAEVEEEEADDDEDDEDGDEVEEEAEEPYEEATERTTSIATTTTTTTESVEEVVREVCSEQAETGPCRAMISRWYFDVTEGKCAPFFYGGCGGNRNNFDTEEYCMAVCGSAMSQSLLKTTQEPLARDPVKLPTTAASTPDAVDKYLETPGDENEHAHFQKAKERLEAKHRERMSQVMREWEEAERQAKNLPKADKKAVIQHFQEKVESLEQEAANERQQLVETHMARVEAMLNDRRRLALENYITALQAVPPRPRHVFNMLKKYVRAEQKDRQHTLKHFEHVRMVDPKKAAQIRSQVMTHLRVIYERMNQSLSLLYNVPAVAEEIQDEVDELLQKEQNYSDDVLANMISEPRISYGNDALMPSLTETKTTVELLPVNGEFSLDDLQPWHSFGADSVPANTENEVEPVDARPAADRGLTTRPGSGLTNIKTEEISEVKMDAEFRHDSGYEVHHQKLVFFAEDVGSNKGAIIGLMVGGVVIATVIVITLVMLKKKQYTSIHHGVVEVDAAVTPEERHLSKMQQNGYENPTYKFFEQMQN
Chain of Acetylcholinesterase (Electrophorus electricus) (O42275 24-633 limits assumed): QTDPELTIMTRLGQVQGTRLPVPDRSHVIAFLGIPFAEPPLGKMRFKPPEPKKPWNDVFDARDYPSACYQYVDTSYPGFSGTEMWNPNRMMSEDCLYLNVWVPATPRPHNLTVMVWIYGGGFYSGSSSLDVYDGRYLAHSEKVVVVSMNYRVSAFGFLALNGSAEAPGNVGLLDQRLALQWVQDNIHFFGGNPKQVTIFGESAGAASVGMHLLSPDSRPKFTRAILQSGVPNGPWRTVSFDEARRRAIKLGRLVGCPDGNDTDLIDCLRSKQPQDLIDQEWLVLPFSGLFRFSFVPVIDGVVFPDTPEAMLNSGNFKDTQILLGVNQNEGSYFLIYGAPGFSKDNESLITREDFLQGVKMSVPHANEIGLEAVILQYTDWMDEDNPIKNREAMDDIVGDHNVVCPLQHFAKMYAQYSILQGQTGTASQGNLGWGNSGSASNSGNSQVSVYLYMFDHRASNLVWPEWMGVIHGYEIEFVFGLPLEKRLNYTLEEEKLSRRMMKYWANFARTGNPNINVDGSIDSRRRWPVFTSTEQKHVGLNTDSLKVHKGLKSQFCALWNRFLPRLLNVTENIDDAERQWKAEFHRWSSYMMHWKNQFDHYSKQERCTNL

Compound: CN(C)c1ccc(/C=C/C(=O)c2ccc(OC(=O)N3CCCC3)cc2O)cc1
- IC50 (Acetylcholinesterase): 4910 nM
- inhibition (INH) [1]: < 10%
- Activity [2]: 2.83 µMequiv/µM
- inhibition [3]: Active
- Activity [4]: Active
- Activity [5]: Active
- Activity [6]: 0.98 molar ratio
- inhibition [7]: 89.5%
- inhibition [8]: 79.7%
- IC50 [9]: 290 nM
- inhibition at 10 µM [10]: 12.8%
- Ratio IC50 [11]: > 26.7
- Ratio IC50 [12]: 2
- Papp at 18 h, 100 ug/ml [13]: 7.03 ×10⁻⁶ cm/s
